Results on 17 molecules are retold here after ChEMBL document CHEMBL4414563, “Pyrimidine Nucleosides from Streptomyces sp. SSA28” (J Nat Prod, 2019).

The structures appear in SMILES notation. Where a name gives a salt, the structure may show the parent alone.

The test has as its system HCT-116. As to the kind of experiment: Cytotoxicity against human HCT116 cells assessed as reduction in cell viability after 24 hrs by SRB assay. It counts as functional, cell-based. Conditions: HCT-116, 24 h. Put shortly:
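Human colon cancer HCT-116 cells, read out by sulforhodamine B (SRB) staining, with adriamycin as the positive control.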
A general note: Sulforhodamine B stains cellular protein and so reports cell mass.

In general, IC50 refers to the concentration needed to halve the response being measured. In the case of `CC(C)/C=C/C(=O)Nc1ccn([C@H]2CC[C@H](O[C@H]3O[C@H](C)[C@@H](N(C)C)[C@H](O)[C@H]3O)[C@@H](C)O2)c(=O)n1`, the IC50 came to 0.78 µM.
In the case of `CC(C)C(=O)Nc1ccc(C(=O)Nc2ccn([C@H]3CC[C@H](O[C@H]4O[C@H](C)[C@@H](N(C)C)[C@H](O)[C@H]4O)[C@@H](C)O3)c(=O)n2)cc1` it was 6.63 µM; in that of `C[C@H]1O[C@@H](n2ccc(NC(=O)Cc3ccccc3)nc2=O)CC[C@@H]1O`, above 20 µM.
With `CCC(C)/C=C/C(=O)Nc1ccn([C@H]2CC[C@H](O[C@H]3O[C@H](C)[C@@H](N(C)C)[C@H](O)[C@H]3O)[C@@H](C)O2)c(=O)n1` (some centres not stated), the 50% inhibitory concentration (IC50) was found to be 0.89 µM.
With `CC(C)=CC(=O)Nc1ccn([C@H]2C[C@@H](O)[C@H](O)[C@@H](C)O2)c(=O)n1`, the IC50 was above 20 µM.
In the case of `CC(C)CC(=O)Nc1ccn([C@H]2CC[C@H](O[C@H]3O[C@H](C)[C@@H](N(C)C)[C@H](O)[C@H]3O)[C@@H](C)O2)c(=O)n1` it was 2.14 µM; in that of `CC(C)/C=C/C(=O)Nc1ccn([C@H]2CC[C@H](O)[C@@H](C)O2)c(=O)n1`, above 20 µM; in that of `C[C@H]1O[C@@H](n2ccc(NC(=O)CC(C)(C)O)nc2=O)CC[C@@H]1O`, above 20 µM.
With `CC(=O)C(C)Nc1ccc(C(=O)Nc2ccn([C@H]3CC[C@H](O)[C@@H](C)O3)c(=O)n2)cc1` (some centres not stated), the IC50 is above 20 µM.
Regarding `CC(C)=CCC(=O)Nc1ccn([C@H]2CC[C@H](O)[C@@H](C)O2)c(=O)n1`, the 50% inhibitory concentration (IC50) is above 20 µM.
As for `CC(C)CCC(=O)Nc1ccn([C@H]2CC[C@H](O)[C@@H](C)O2)c(=O)n1`, the half-inhibitory concentration (IC50) is above 20 µM.
Take `CC(C)C(=O)Nc1ccn([C@H]2CC[C@H](O)[C@@H](C)O2)c(=O)n1`: the concentration for half-maximal inhibition (IC50) is above 20 µM.
As to `CCC(=O)Nc1ccn([C@H]2CC[C@H](O)[C@@H](C)O2)c(=O)n1`, the IC50 was above 20 µM.
For `CC(C)CCC(=O)Nc1ccn([C@H]2CC[C@H](O[C@H]3O[C@H](C)[C@@H](N(C)C)[C@H](O)[C@H]3O)[C@@H](C)O2)c(=O)n1`, the IC50 was determined as 0.39 µM.
Take `CC(=O)Nc1ccn([C@H]2CC[C@H](O)[C@@H](C)O2)c(=O)n1`: the half-maximal inhibitory concentration (IC50) was above 20 µM.
Regarding `C/C=C(\C)C(=O)Nc1ccn([C@H]2CC[C@H](O[C@H]3O[C@H](C)[C@@H](N(C)C)[C@H](O)[C@H]3O)[C@@H](C)O2)c(=O)n1`, the 50% inhibitory concentration (IC50) was determined as 6.45 µM.
Turning to `COc1cccc2c1C(=O)c1c(O)c3c(c(O)c1C2=O)C[C@@](O)(C(=O)CO)C[C@@H]3O[C@H]1C[C@H](N)[C@H](O)[C@H](C)O1` [DOXORUBICIN HYDROCHLORIDE], the IC50 turned out to be 0.06 µM.
